Measurements published in ChEMBL document CHEMBL3272033, “Physicochemical and pharmacological studies of some 8-substituted decahydroisoquinolines” (J Med Chem, 1976).

Assays:
[1] = tested on: Heart; test: Antiarrhythmic activity in Hartley guinea pig atria assessed as change in spontaneous rate at 73.4 uM/l after 5 mins; type: functional, Cavia porcellus
In short: (§1)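 Spontaneously beating isolated atria held under initial tension; bath fluid changed every 10 min; stabilised about 1 h. Maximum driving rate found with 1-ms square pulses at 50% above threshold voltage, 10 s every 30 s; the frequency just before failure of following is the MDR. Control is the mean of two determinations. Spontaneous rate recorded by tachograph. Values are % change from control at peak response, generally 5–30 min.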

[2] = Therapeutic index, ratio of LD50 for toxicity to ED50 for antiarrhythmic activity in ip dosed Swiss-Webster albino mouse; type: organism-based, Heart; details: in vivo, read-out: Ratio LD50/ED50
[3] = tested on: Heart; test: Antiarrhythmic activity in Hartley guinea pig atria assessed as change in maximum driving rate at 73.4 uM/l after 5 mins; type: functional, Cavia porcellus; in short: as §1
[4] = tested on: Mus musculus; test: Antiarrhythmic activity in ip dosed Swiss-Webster albino mouse assessed as prevention of chloroform-induced ventricular fibrillation; type: functional, Heart
[5] = species: Homo sapiens; test: Drug absorption in buccal cavity in human at pH 7.50 after 5 mins by UV spectrometry; type: ADME, organism-based; details: in vivo, other, pH 7.5, 5 min
In short: (§2)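 3 mg compound in 25 ml buffer (0.1 M phosphate pH 5.50 or 7.50; tetraborate pH 9.30) swished in the mouth for 5 min, expelled, and combined with a 10 ml water rinse. Made up to 50 ml; aliquot basified to pH 10 and ether-extracted, then back-extracted into 0.1 N HCl. UV absorbance read at λmax against Beer's law plots; the unrecovered fraction is taken as % absorbed. One to three subjects.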

[6] = species: Homo sapiens; test: Drug absorption in buccal cavity in human at pH 9.3 after 5 mins by UV spectrometry; type: ADME, organism-based; details: in vivo, other, pH 9.3, 5 min; in short: as §2
[7] = tested on: Mus musculus; test: Toxicity in ip dosed Swiss-Webster albino mouse; type: organism-based; details: in vivo
[8] = species: Homo sapiens; test: Drug absorption in buccal cavity in human at pH 5.50 after 5 mins by UV spectrometry; type: ADME, organism-based; details: in vivo, other, pH 5.5, 5 min; in short: as §2
[9] = Dissociation constant, pKa of the compound in 0.01 M potassium hydrogen phthalate; type: physicochemical
In short: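 pKa by potentiometric titration with 0.01 M potassium hydrogen phthalate in a thermostated vessel, stirred, under nitrogen bubbling, using glass and calomel electrodes. pKa is the mean pH at half-neutralization from four titrations. Endpoints were taken from parallel tangents on either side of the inflection.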

[10] = tested on: Heart; test: Antiarrhythmic activity in Hartley guinea pig atria assessed as change in spontaneous rate at 66.1 uM/l after 5 mins; type: functional, Cavia porcellus; in short: as §1
[11] = tested on: Heart; test: Antiarrhythmic activity in Hartley guinea pig atria assessed as change in maximum driving rate at 66.1 uM/l after 5 mins; type: functional, Cavia porcellus; in short: as §1
[12] = tested on: Heart; test: Antiarrhythmic activity in Hartley guinea pig atria assessed as change in maximum driving rate at 60.2 uM/l after 5 mins; type: functional, Cavia porcellus; in short: as §1
[13] = tested on: Heart; test: Antiarrhythmic activity in Hartley guinea pig atria assessed as change in spontaneous rate at 60.2 uM/l after 5 mins; type: functional, Cavia porcellus; in short: as §1
[14] = tested on: Heart; test: Antiarrhythmic activity in Hartley guinea pig atria assessed as change in maximum driving rate at 55.2 uM/l after 5 mins; type: functional, Cavia porcellus; in short: as §1
[15] = tested on: Heart; test: Antiarrhythmic activity in Hartley guinea pig atria assessed as change in spontaneous rate at 55.2 uM/l after 5 mins; type: functional, Cavia porcellus; in short: as §1
[16] = tested on: Heart; test: Antiarrhythmic activity in Hartley guinea pig atria assessed as change in spontaneous rate at 65.2 uM/l after 5 mins; type: functional, Cavia porcellus; in short: as §1
[17] = tested on: Heart; test: Antiarrhythmic activity in Hartley guinea pig atria assessed as change in maximum driving rate at 65.2 uM/l after 5 mins; type: functional, Cavia porcellus; in short: as §1
[18] = tested on: Heart; test: Antiarrhythmic activity in Hartley guinea pig atria assessed as change in maximum driving rate at 58.6 uM/l after 5 mins; type: functional, Cavia porcellus; in short: as §1
[19] = tested on: Heart; test: Antiarrhythmic activity in Hartley guinea pig atria assessed as change in spontaneous rate at 58.6 uM/l after 5 mins; type: functional, Cavia porcellus; in short: as §1
[20] = tested on: Homo sapiens; test: Toxicity in human assessed as numbness at 5 x 10' -5 M administered topically to buccal cavity measured up to 15 to 20 mins; type: organism-based; details: in vivo, topical_or_ocular, 50 µM
[21] = tested on: Heart; test: Antiarrhythmic activity in Hartley guinea pig atria assessed as change in maximum driving rate at 55.0 uM/l after 5 mins; type: functional, Cavia porcellus; in short: as §1
[22] = tested on: Heart; test: Antiarrhythmic activity in Hartley guinea pig atria assessed as change in spontaneous rate at 55.0 uM/l after 5 mins; type: functional, Cavia porcellus; in short: as §1
[23] = tested on: Heart; test: Antiarrhythmic activity in Hartley guinea pig atria assessed as change in spontaneous rate at 65.0 uM/l after 5 mins; type: functional, Cavia porcellus; in short: as §1
[24] = tested on: Heart; test: Antiarrhythmic activity in Hartley guinea pig atria assessed as reversible decrease in maximum driving rate compound treated for 5 mins measured up to 2 hrs post washout; type: functional, tissue-based; details: Cavia porcellus
In short: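 After compound exposure the bath was washed out. Two MDR determinations were made every 15 min for up to 2 h to follow reversibility and recovery toward control. Bath fluid was changed every 10 min.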

[25] = tested on: Heart; test: Antiarrhythmic activity in Hartley guinea pig atria assessed as change in maximum driving rate at 32.5 uM/l after 5 mins; type: functional, Cavia porcellus; in short: as §1
[26] = tested on: Heart; test: Antiarrhythmic activity in Hartley guinea pig atria assessed as change in maximum driving rate at 65.0 uM/l after 5 mins; type: functional, Cavia porcellus; in short: as §1
[27] = tested on: Heart; test: Antiarrhythmic activity in Hartley guinea pig atria assessed as change in spontaneous rate at 32.5 uM/l after 5 mins; type: functional, Cavia porcellus; in short: as §1
[28] = tested on: Heart; test: Antiarrhythmic activity in Hartley guinea pig atria assessed as change in maximum driving rate at 15.4 uM/l after 5 mins; type: functional, Cavia porcellus; in short: as §1
[29] = tested on: Heart; test: Antiarrhythmic activity in Hartley guinea pig atria assessed as change in spontaneous rate at 30.8 uM/l after 5 mins; type: functional, Cavia porcellus; in short: as §1
[30] = tested on: Heart; test: Antiarrhythmic activity in Hartley guinea pig atria assessed as change in maximum driving rate at 61.6 uM/l after 5 mins; type: functional, Cavia porcellus; in short: as §1
[31] = tested on: Heart; test: Antiarrhythmic activity in Hartley guinea pig atria assessed as change in spontaneous rate at 15.4 uM/l after 5 mins; type: functional, Cavia porcellus; in short: as §1
[32] = tested on: Heart; test: Antiarrhythmic activity in Hartley guinea pig atria assessed as change in spontaneous rate at 61.6 uM/l after 5 mins; type: functional, Cavia porcellus; in short: as §1
[33] = tested on: Heart; test: Antiarrhythmic activity in Hartley guinea pig atria assessed as change in maximum driving rate at 30.8 uM/l after 5 mins; type: functional, Cavia porcellus; in short: as §1

| Compound | selectivity ratio [2] | ED50 [4] | Drug absorption [5] | Drug absorption [6] | LD50 [7] | Drug absorption [8] | pKa [9] | further results |
| --- | --- | --- | --- | --- | --- | --- | --- | --- |
| CN1CC[C@H]2CCC[C@@H](NC(=O)c3ccccc3)[C@H]2C1 (mixture of isomers) | 5.9 | 242 µmol/kg | 16% | 40.6% | 1430 | 9.3% | 9.18 | Activity [1]: -7.2%; Activity [3]: -15.1% |
| CN1CC[C@H]2CCC[C@@H](NC(=O)c3ccccc3)[C@@H]2C1 (mixture of isomers) | 5.9 | 246 µmol/kg | 15.9% | 42.9% | 1450 | 11.1% | 8.99 | Activity [1]: -19.3%; Activity [3]: -17.6% |
| COc1ccccc1C(=O)N[C@@H]1CCC[C@@H]2CCN(C)C[C@@H]21 (mixture of isomers) | 7.3 | 116 µmol/kg | 5.3% | 35.1% | 847 | 1.2% | 9.11 | Activity [10]: -25.5%; Activity [11]: -23.2% |
| COc1ccccc1C(=O)N[C@@H]1CCC[C@@H]2CCN(C)C[C@H]21 (mixture of isomers) | 4.3 | 175 µmol/kg | 12.8% | 41.2% | 761 | 5.2% | 8.81 | Activity [10]: -25%; Activity [11]: -19.8% |
| COc1ccc(C(=O)N[C@@H]2CCC[C@@H]3CCN(C)C[C@@H]32)cc1 (mixture of isomers) | 5.8 | 268 µmol/kg | 7% | 30.6% | 1560 | 4.7% | 9.19 | Activity [10]: -44.2%; Activity [11]: -15.1% |
| COc1ccc(C(=O)N[C@@H]2CCC[C@@H]3CCN(C)C[C@H]32)cc1 (mixture of isomers) | 7.6 | 195 µmol/kg | 9% | 34.3% | 1490 | 7.4% |  | Activity [10]: -21.5%; Activity [11]: -19.8% |
| COc1ccc(C(=O)N[C@@H]2CCC[C@@H]3CCN(C)C[C@@H]32)cc1OC (mixture of isomers) | 8.9 | 199 µmol/kg | 10.4% | 17.6% | 1770 | 7% |  | Activity [12]: -9.71%; Activity [13]: -16.9% |
| COc1ccc(C(=O)N[C@@H]2CCC[C@@H]3CCN(C)C[C@H]32)cc1OC (mixture of isomers) | 9.8 | 164 µmol/kg | 18.9% | 27.1% | 1600 | 16.8% | 8.89 | Activity [12]: -13.8%; Activity [13]: -20.2% |
| COc1cc(C(=O)N[C@@H]2CCC[C@@H]3CCN(C)C[C@@H]32)cc(OC)c1OC (mixture of isomers) | 7.3 | 160 µmol/kg | 14.2% | 23.8% | 1170 | 8.1% | 9.02 | Activity [14]: -7%; Activity [15]: -9.8% |
| CN1CC[C@H]2CCC[C@@H](NC(=O)c3ccc(Cl)cc3)[C@H]2C1 (mixture of isomers) | 4.4 | 209 µmol/kg | 9.3% | 43.2% | 909 | 6.7% |  | Activity [16]: -13.1%; Activity [17]: -28.5% |
| CN1CC[C@H]2CCC[C@@H](NC(=O)c3ccc(Cl)cc3)[C@@H]2C1 (mixture of isomers) | 4.8 | 200 µmol/kg | 12.4% | 54.4% | 952 | 8.2% | 8.83 | Activity [16]: -57.4%; Activity [17]: -20% |
| CN1CC[C@H]2CCC[C@@H](NC(=O)c3ccc(Cl)c(Cl)c3)[C@H]2C1 (mixture of isomers) | 9.7 | 73 µmol/kg | 25.1% | 60.6% | 712 | 20.1% | 9.05 | Activity [18]: -34.1%; Activity [19]: -21.7% |
| COc1cc(C(=O)O[C@@H]2CCC[C@@H]3CCN(C)C[C@@H]32)cc(OC)c1OC (mixture of isomers) | 2.6 | 162 µmol/kg | 38.2% | 70.7% | 421 | 21.2% | 8.91 | Activity [20]: Toxic; Activity [21]: -32.3%; Activity [22]: -53.2% |
| CN1CC[C@H]2CCC[C@@H](OC(=O)c3ccc(Cl)cc3)[C@H]2C1 (mixture of isomers) | 4.7 | 257 µmol/kg | 43.7% | 86.5% | 1200 | 13.7% | 8.9 | Activity [23]: -52.3%; Activity [20]: Toxic; Activity [24]: Dose-dependent effect; Activity [25]: -32.2%; Activity [26]: -53.3%; Activity [27]: -48.6% |
| CN1CC[C@H]2CCC[C@@H](OC(=O)c3ccc(Cl)cc3)[C@@H]2C1 (mixture of isomers) | 5.2 | 146 µmol/kg | 42.7% | 84.7% | 757 | 17.4% | 8.75 | Activity [23]: -60.5%; Activity [20]: Toxic; Activity [26]: -55.8% |
| CN1CC[C@H]2CCC[C@@H](NS(=O)(=O)c3ccccc3)[C@H]2C1 (mixture of isomers) | 5.2 | 282 µmol/kg | 17.7% | 30.4% | 1460 | 14.9% | 9.17 |  |
| CN1CC[C@H]2CCC[C@@H](NS(=O)(=O)c3ccccc3)[C@@H]2C1 (mixture of isomers) | 3.3 | 347 µmol/kg | 20.4% | 37.1% | 1113 | 11.9% | 8.87 |  |
| C=C[C@H]1C[N@@]2CC[C@H]1C[C@@H]2[C@@H](O)c1ccnc2ccc(OC)cc12 [QUINIDINE] |  |  |  |  | 533 uM/L |  |  |  |
| C=C[C@H]1CN2CC[C@H]1C[C@@H]2[C@@H](O)c1ccnc2ccc(OC)cc12 [QUINIDINE] |  | 160 µmol/kg |  |  |  |  |  | Activity [28]: -13.3%; Activity [24]: Dose-dependent effect; Activity [29]: -28.6%; Activity [30]: -36.3%; Activity [31]: -18.8%; Activity [32]: -36.1%; Activity [33]: -22.8% |
